Measured values published in ChEMBL document CHEMBL1122075, “Absolute stereochemistry and dopaminergic activity of enantiomers of 2,3,4,5-tetrahydro-7,8-dihydroxy-1-phenyl-1H-3-benzazepine” (J Med Chem, 1982).

Tests used:
[1] = species: Canis familiaris; test: Renal vascular resistance (RVR) in dog was determined; format: functional, Canis lupus familiaris
Method in brief: (§1)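 Dogs anesthetized and surgically prepared for electromagnetic renal blood flow measurement, with carotid arterial pressure recorded. Drug infused into an antecubital vein at progressively increasing (generally threefold) concentrations to give cumulative dose-response data. RVR = mean arterial pressure / mean renal blood flow. ED15 is the average maximum cumulative dose lowering RVR by 15%.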

[2] = species: Canis familiaris; test: Compound was tested for its renal vasodilator activity in dogs.; format: functional; conditions: Canis lupus familiaris; method in brief: as §1
[3] = species: Rattus norvegicus; test: Compound was tested for maximum response, the percent of cyclic AMP induced by 5 x 10 E-5 M dopamine
[4] = species: Rattus norvegicus; test: Ability to induce contralateral rotations in rats having lesions in the substantia nigra.; format: functional
Method in brief: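 Rotation counts in rats carrying unilateral left substantia nigra lesions. RD500 is the dose calculated to give 500 body rotations over a 2-h test period.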

[5] = molecular target: Adenylate cyclase; test: Tested for ability to stimulate dopamine sensitive adenylate cyclase in rat caudate homogenate
Method in brief: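 Rat striatal homogenates; dopamine-sensitive adenylate cyclase stimulation read as cyclic AMP production. EC50 is the molar concentration giving half-maximal stimulation of cAMP production over the concentration range tested.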

[6] = species: Canis familiaris; test: Percent av maximum in dog was determined; Expressed as av max (%); format: functional, Canis lupus familiaris
[7] = species: Canis familiaris; test: Renal vascular resistance (RVR) in dog was determined; Not statistically significant; format: functional, Canis lupus familiaris; method in brief: as §1
[8] = species: Rattus norvegicus; test: Compound was tested for maximum response, the percent of cyclic AMP induced by 1 x 10 E-4 M dopamine; format: functional

EC50 [5] [nM] | SMILES | RVR [1] | ED15 [2] [mg/kg] | Max response [3] [%] | RD500 [4] [mg/kg] | Activity [6] [%] | RVR [7] | Max response [8] [%]
32 | Cl.Oc1cc2c(cc1O)[C@@H](c1ccccc1)CNCC2 | 18 | 0.025 | 66 | 0.5 | – | – | –
– | Cl.Oc1cc2c(cc1O)[C@H](c1ccccc1)CNCC2 | – | > 0.55 | – | > 2 | 9 | 9 | 27
71 | Cl.Oc1cc2c(cc1O)C(c1ccccc1)CNCC2 (racemic) | 19 | 0.031 | 68 | 0.7 | – | – | –

SMILES | EC50 [5] [nM] | RVR [1] | ED15 [2] [mg/kg] | Max response [3] [%] | RD500 [4] [mg/kg] | Activity [6] [%] | RVR [7] | Max response [8] [%]
NCCc1ccc(O)c(O)c1 [DOPAMINE] | 3500 | – | 0.0027 | – | – | – | – | –
